From ChEMBL document CHEMBL4732060, “Cytotoxic triterpenoid-safirinium conjugates target the endoplasmic reticulum” (Eur J Med Chem, 2021) come the findings set out here.

As usually defined, the EC50 is the midpoint of the concentration-response curve.

Active and inactive are the calls of the source. No cut-off for these calls is given here.

Series [1] has as its system FaDu. In words: Cytotoxicity against human FaDu cells assessed as reduction in cell viability measured after 72 hrs by SRB assay. In kind it is functional, cell-based. (The SRB assay estimates cell density from bound dye.)
For series [2], the system named is HT-29. In words: Cytotoxicity against human HT-29 cells assessed as reduction in cell viability measured after 72 hrs by SRB assay. It counts as functional, cell-based. The following applies: HT-29, 72 h.
For series [3], the system named is HEK293. Nature of the series: Cytotoxicity against human HEK293 cells assessed as reduction in cell viability measured after 72 hrs by SRB assay. In kind it is ADME, cell-based. Particulars: HEK293, 72 h.
Series [4] deals with A-375. In words: Cytotoxicity against human A-375 cells assessed as reduction in cell viability measured after 72 hrs by SRB assay. In kind it is functional, cell-based. The following applies: A-375, 72 h.
The test system of series [5] is MCF7. Nature of the series: Cytotoxicity against human MCF7 cells assessed as reduction in cell viability measured after 72 hrs by SRB assay. It counts as functional, cell-based. The following applies: MCF7, 72 h.
Series [6] can be described thus: Drug uptake in endoplasmic reticulum of human A-375 cells at 5.4 uM measured after 12 hrs by ER-tracker based fluorescence imaging analysis. In kind it is ADME, subcellular. The following applies: a-375, 12 h. The method, boiled down: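 Living A375 cells were incubated with compound for 12 h, co-stained with ER-Tracker, and imaged by fluorescence microscopy. Compound, tracker and merged channels were compared for localisation in the endoplasmic reticulum.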

For series [7], the system named is NIH3T3. In words: Cytotoxicity against mouse NIH3T3 cells assessed as reduction in cell viability measured after 72 hrs by SRB assay. In kind it is cell-based. The following applies: NIH3T3, 72 h. In outline: (§1)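 Sulforhodamine B assay on human tumour lines A375 (epithelial melanoma), HT29 (colorectal adenocarcinoma), MCF-7 (breast adenocarcinoma), A2780 (ovarian carcinoma) and FaDu (squamous cell carcinoma). Non-malignant NIH 3T3 (mouse fibroblasts) and HEK293 (human embryonic kidney) cells were also tested. EC50 values are given as mean ± standard mean error.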

Series [8] is described as follows: Drug uptake in Mitochondria of human A-375 cells at 5.4 uM measured after 12 hrs by Mito-tracker based fluorescence imaging analysis. In kind it is ADME. The following applies: a-375, 12 h.
For series [9], the system named is A2780. Nature of the series: Cytotoxicity against human A2780 cells assessed as reduction in cell viability measured after 72 hrs by SRB assay. It counts as functional, cell-based. Particulars: A2780, 72 h.
For series [10], the system named is HT-29. In words: Cytotoxicity against human HT-29 cells assessed as reduction in cell viability upto 30 uM measured after 72 hrs by SRB assay. It counts as functional, cell-based. The following applies: dose microM <=30, time 72.0 hrs. In outline: as §1
The test system of series [11] is A-375. Nature of the series: Cytotoxicity against human A-375 cells assessed as reduction in cell viability upto 30 uM measured after 72 hrs by SRB assay. It counts as functional, cell-based. The following applies: dose microM <=30, time 72.0 hrs. In outline: as §1
The nature of series [12]: Drug uptake in human A-375 cells measured after 24 hrs by fluorescence imaging analysis. In kind it is ADME, cell-based. Particulars: a-375, 24 h. The method, boiled down:
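Fluorescence imaging of cells after a prolonged 24 h incubation with compound, to judge entry into the cells.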

The subject of series [13] is HEK293. Nature of the series: Cytotoxicity against human HEK293 cells assessed as reduction in cell viability upto 30 uM measured after 72 hrs by SRB assay. In kind it is cell-based. The following applies: hek293, 72 h. In outline:
as §1

In series [14] the test system is FaDu. Nature of the series: Cytotoxicity against human FaDu cells assessed as reduction in cell viability upto 30 uM measured after 72 hrs by SRB assay. Particulars: dose microM <=30, time 72.0 hrs. In kind it is functional, cell-based. In outline: as §1
Series [15] relates to MCF7. In words: Cytotoxicity against human MCF7 cells assessed as reduction in cell viability upto 30 uM measured after 72 hrs by SRB assay. In kind it is functional, cell-based. The following applies: dose microM <=30, time 72.0 hrs. In outline:
as §1

For series [16], the system named is NIH3T3. In words: Cytotoxicity against mouse NIH3T3 cells assessed as reduction in cell viability upto 30 uM measured after 72 hrs by SRB assay. It counts as cell-based. The following applies: nih3t3, 72 h. The method, boiled down: as §1
Series [17] deals with A2780. Nature of the series: Cytotoxicity against human A2780 cells assessed as reduction in cell viability upto 30 uM measured after 72 hrs by SRB assay. The following applies: dose microM <=30, time 72.0 hrs. In kind it is functional, cell-based. In outline: as §1

On to `C=C(C)[C@@H]1CC[C@]2(C(=O)N3CCN(C(=O)C4=C(C)C=C(C)N5C[N+](CCCCCC)(CCCCCC)N=C45)CC3)CC[C@]3(C)[C@H](CC[C@@H]4[C@@]5(C)CC[C@H](OC(C)=O)C(C)(C)[C@@H]5CC[C@]43C)[C@@H]12.[Cl-]`, for which the EC50 stood at 6 µM in the series on FaDu [1]; 7.5 µM with HT-29 [2]; 3 µM in the series on HEK293 [3]; 5.4 µM with A-375 [4]; 4.9 µM with MCF7 [5]; 6.6 µM in the series on NIH3T3 [7]. The EC50 in the series with A2780 [9] worked out at 4.6 µM. Moreover, the figures for the Drug uptake entry in series [6] and in series [8] were “Active” and “Not Active”, respectively.

For `C=C(C)[C@@H]1CC[C@]2(C(=O)N3CCN(C(=O)C4=Cc5ccccc5N5C[N+](CC)(CC)N=C45)CC3)CC[C@]3(C)C(=CC[C@@H]4[C@@]5(C)CC[C@H](OC(C)=O)C(C)(C)[C@@H]5CC[C@]43C)[C@H]12`, the EC50 in the series with FaDu [1] was 28.2 µM; with HT-29 [2], 27 µM; with HEK293 [3], 16.5 µM; with A-375 [4], 20.8 µM; in the series on MCF7 [5], 18.1 µM; with NIH3T3 [7], over 30 µM. The EC50 with A2780 [9] stood at 14.1 µM.

Consider `CC1=CC(C)=C(C(=O)[O-])C2=N[N+]3(CCCC3)CN12`, for which the EC50 in the series with FaDu [1], in the series with HT-29 [2], with A-375 [4], in the series on MCF7 [5], in the series with NIH3T3 [7] and with A2780 [9] was over 30 µM throughout. Moreover, the outcome in the series on HT-29 [10], in the series with A-375 [11], with FaDu [14], in the series with MCF7 [15] and with A2780 [17] was inactive. Also, the Drug uptake entry in series [12] is “Not Active”. In addition, the Activity entry with HEK293 [13] and with NIH3T3 [16] was “Non-Toxic” each time.

Regarding `C=C(C)[C@@H]1CC[C@]2(C(=O)N3CCN(C(=O)C4=C(C)C=C(C)N5C[N+](CCCCCCCCCCCC)(CCCCCCCCCCCC)N=C45)CC3)CC[C@]3(C)[C@H](CC[C@@H]4[C@@]5(C)CC[C@H](OC(C)=O)C(C)(C)[C@@H]5CC[C@]43C)[C@@H]12`, the EC50 was 10.7 µM in the series with FaDu [1]; 24.9 µM in the series with HT-29 [2]; 13.3 µM in the series with HEK293 [3]; 16.8 µM in the series on A-375 [4]; 15.7 µM in the series with MCF7 [5]; over 30 µM in the series with NIH3T3 [7]. Further, in the series on A2780 [9], the EC50 is 11 µM.

Turning to `CCN(CC)c1ccc2c(-c3ccccc3C(=O)O)c3ccc(=[N+](CC)CC)cc-3oc2c1` [RHODAMINE], the EC50 with FaDu [1], in the series with HT-29 [2], in the series with HEK293 [3], in the series with A-375 [4], with MCF7 [5] and with NIH3T3 [7] was over 30 µM in each case. Further, the EC50 with A2780 [9] is over 30 µM.

`CC1=CC(C)=C(C(=O)[O-])C2=N[N+](C)(C)CN12`: the EC50 in the series on FaDu [1], with HT-29 [2], in the series with A-375 [4], in the series with MCF7 [5], with NIH3T3 [7] and with A2780 [9] was over 30 µM each time. Also, the result with HT-29 [10], in the series on A-375 [11], in the series on FaDu [14], in the series with MCF7 [15] and with A2780 [17] was inactive. Further, the Drug uptake entry in [12] is “Not Active”. Moreover, the Activity result in the series on HEK293 [13] and with NIH3T3 [16] was “Non-Toxic” throughout.

Take `C=C(C)[C@@H]1CC[C@]2(C(=O)NCCNC(=O)C3=Cc4ccccc4N4C[N+](CC)(CC)N=C34)CC[C@]3(C)C(=CC[C@@H]4[C@@]5(C)CC[C@H](OC(C)=O)C(C)(C)[C@@H]5CC[C@]43C)[C@H]12`: the EC50 in the series with FaDu [1] stood at 12.3 µM; with HT-29 [2], 26.8 µM; in the series with HEK293 [3] it was 13.6 µM; with A-375 [4], 18.6 µM; in the series with MCF7 [5], 17.6 µM; in the series with NIH3T3 [7], 17.4 µM. In addition, in the series with A2780 [9], the EC50 worked out at 18.3 µM.
